Source: ChEMBL document CHEMBL4765486, “Novel Nonsecosteroidal Vitamin D Receptor Modulator Combined with Gemcitabine Enhances Pancreatic Cancer Therapy through Remodeling of the Tumor Microenvironment” (J Med Chem, 2021)
The source made the active and inactive calls.

Experiments:
LTC-14 [1] = assay: Inhibition of rat LTC-14 cell activation assessed decrease in TGF-beta1 induced Colla1 mRNA expression at 0.5 uM incubated for 24 hrs by q-PCR analysis; type: functional
Method in brief: (§1)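 Immortalized rat PSC line LTC-14, about 1×10^5 cells per well, was grown 24 h at 37 °C in 5% CO2. Cells then received compound (0.5 μM) plus TGF-β1 for 24 h; TGF-β1 is stated as 0.5 ng/mL in the text and 5 ng/mL in the methods. Col1a1 and Acta2 mRNA were measured by RT-qPCR. Mean ± SD versus TGF-β1 alone.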

[2] = Cytotoxicity against rat LTC-14 cells assessed as reduction in cell proliferation incubated for 24 hrs by MTT assay; type: cell-based; details: LTC-14, 24 h
LTC-14 [3] = assay: Inhibition of rat LTC-14 cells activation assessed decrease in TGF-beta1 induced collagen 1 protein expression at 0.5 uM incubated for 24 hrs by Western blot analysis; type: functional, cell-based
Method in brief: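 LTC-14 cells were treated for 24 h with compound (0.5 μM) plus TGF-β1 (0.5 ng/mL in the text, 5 ng/mL in the methods). Lysates were run on 10% SDS-PAGE, transferred to PVDF and probed with rabbit anti-collagen I, with β-actin as reference. Bands were quantified by densitometry versus TGF-β1 alone.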

LTC-14 [4] = assay: Inhibition of rat LTC-14 cells activation assessed decrease in TGF-beta1 induced Acta2 mRNA expression at 0.5 uM incubated for 24 hrs by q-PCR analysis; type: functional, cell-based; method in brief: as §1
[5] = biological target: T1, Vitamin D3 receptor (Homo sapiens) (UniProt P11473); assay: Binding affinity to VDR (unknown origin) at 1 uM by fluorescence polarization assay relative to calcipotriol
T1 sequence (whole entry): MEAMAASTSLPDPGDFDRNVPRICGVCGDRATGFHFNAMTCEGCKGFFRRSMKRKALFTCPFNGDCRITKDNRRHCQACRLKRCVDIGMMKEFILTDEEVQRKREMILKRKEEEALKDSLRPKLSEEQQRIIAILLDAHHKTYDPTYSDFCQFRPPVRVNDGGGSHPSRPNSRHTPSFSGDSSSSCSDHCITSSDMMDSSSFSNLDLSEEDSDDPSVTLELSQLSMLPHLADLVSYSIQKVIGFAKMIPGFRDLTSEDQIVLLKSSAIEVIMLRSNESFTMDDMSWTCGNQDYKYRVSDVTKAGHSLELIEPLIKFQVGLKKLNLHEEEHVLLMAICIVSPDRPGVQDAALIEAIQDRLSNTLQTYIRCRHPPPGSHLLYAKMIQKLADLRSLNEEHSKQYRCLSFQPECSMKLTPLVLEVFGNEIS
Method in brief: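 PolarScreen VDR competitor fluorescence polarization assay with compounds at 1 μM in triplicate. Read-out used 535 nm excitation and 590 nm emission filters.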

Compound	inhibition (LTC-14 [1])	IC50 [2]	inhibition (LTC-14 [3])	inhibition (LTC-14 [4])	RBA [5]	RBA ([5]; filed as agonist)
CCN(CC)CCCNC(=O)c1cc(C(CC)(CC)c2ccc(OCCCC(C)(C)O)c(C)c2)cn1CC	Active	> 10 µM	Active	Active	24%	–
CCN(CC)CCNC(=O)c1cc(C(CC)(CC)c2ccc(OCCCC(O)(CC)CC)c(C)c2)cn1CC	Active	> 10 µM	Active	Active	31%	–
CCn1cc(C(CC)(CC)c2ccc(OCC(C)O)c(C)c2)cc1C(=O)NCCN1CCOCC1 (stereo not given)	Active	> 10 µM	Active	Active	36%	–
CCn1c(C(=O)NCCCN2CCOCC2)ccc1C(CC)(CC)c1ccc(OCCC(C)(C)O)c(C)c1	Active	> 10 µM	Active	Active	–	63%
CCn1cc(C(CC)(CC)c2ccc(OCC(C)O)c(C)c2)cc1C(=O)NCCCN(CCO)CCO (stereo not given)	Active	> 10 µM	Active	Active	–	70%
CCn1c(C(=O)NCCN2CCOCC2)ccc1C(CC)(CC)c1ccc(OCCC(C)(C)O)c(C)c1	Active	> 10 µM	Active	Active	18%	–
CCN(CC)CCCNC(=O)c1cc(C(CC)(CC)c2ccc(OCC(O)C3CC3)c(C)c2)cn1CC (stereo not given)	Active	> 10 µM	Active	Active	–	40%
CCN(CC)CCCNC(=O)c1cc(C(CC)(CC)c2ccc(OCCC(O)(CC)CC)c(C)c2)cn1CC	Active	> 10 µM	Active	Active	–	51%
CCN(CC)CCNC(=O)c1ccc(C(CC)(CC)c2ccc(OCCCC(O)(CC)CC)c(C)c2)n1CC	Active	> 10 µM	Active	Active	38%	–
CCn1c(C(=O)NCCCN2CCN(C)CC2)ccc1C(CC)(CC)c1ccc(OCCC(C)(C)O)c(C)c1	Active	> 10 µM	Active	Active	–	54%
CCn1c(C(=O)NCCN(C)C)ccc1C(CC)(CC)c1ccc(OCCC(C)(C)O)c(C)c1	Active	> 10 µM	Active	Active	–	48%
CCN(CC)CCCNC(=O)c1cc(C(CC)(CC)c2ccc(OCCC(C)(C)O)c(C)c2)cn1CC	Active	> 10 µM	Active	Active	–	67%
CCn1c(C(=O)NCC2CCOCC2)ccc1C(CC)(CC)c1ccc(OCCC(C)(C)O)c(C)c1	Active	> 10 µM	Active	Active	–	77%
CCN(CC)CCCNC(=O)c1cc(C(CC)(CC)c2ccc(OCCCCCC(C)(C)O)c(C)c2)cn1CC	Active	> 10 µM	Active	Active	inactive	–
CCN(CC)CCCNC(=O)c1ccc(C(CC)(CC)c2ccc(OCCCCCC(C)(C)O)c(C)c2)n1CC	Active	> 10 µM	Active	Active	20%	–
CCN(CC)CCCNC(=O)c1ccc(C(CC)(CC)c2ccc(OCC(C)O)c(C)c2)n1CC (stereo not given)	Active	> 10 µM	Active	Active	30%	–
CCN(CC)CCCNC(=O)c1ccc(C(CC)(CC)c2ccc(OCCCCC(C)(C)O)c(C)c2)n1CC	Active	> 10 µM	Active	Active	26%	–
CCN(CC)CCCNC(=O)c1cc(C(CC)(CC)c2ccc(OCCCCC(O)(CC)CC)c(C)c2)cn1CC	Active	> 10 µM	Active	Active	27%	–

Compound	inhibition (LTC-14 [1])	IC50 [2]	inhibition (LTC-14 [3])	inhibition (LTC-14 [4])	RBA [5]	RBA ([5]; filed as agonist)
CCN(CC)CCCNC(=O)c1cc(C(CC)(CC)c2ccc(OCCCC(O)(CC)CC)c(C)c2)cn1CC	Active	> 10 µM	Active	Active	–	46%
CCN(CC)CCCNC(=O)c1ccc(C(CC)(CC)c2ccc(OCC(O)C3CC3)c(C)c2)n1CC (stereo not given)	Active	> 10 µM	Active	Active	39%	–
CCN(CC)CCCNC(=O)c1ccc(C(CC)(CC)c2ccc(OCCCCC(O)(CC)CC)c(C)c2)n1CC	Active	> 10 µM	Active	Active	inactive	–
CCCC(O)(CCC)CCCCOc1ccc(C(CC)(CC)c2ccc(C(=O)NCCCN(CC)CC)n2CC)cc1C	Active	> 10 µM	Active	Active	–	64%
CCn1cc(C(CC)(CC)c2ccc(OCC(C)O)c(C)c2)cc1C(=O)NCC1CCOCC1 (stereo not given)	Active	> 10 µM	Active	Active	–	67%
CCN(CC)CCNC(=O)c1cc(C(CC)(CC)c2ccc(OCCC(O)(CC)CC)c(C)c2)cn1CC	Active	> 10 µM	Active	Active	–	80%
CCn1cc(C(CC)(CC)c2ccc(OCC(C)O)c(C)c2)cc1C(=O)NCCCN1CCOCC1 (stereo not given)	Active	> 10 µM	Active	Active	–	71%
CCN(CC)CCNC(=O)c1cc(C(CC)(CC)c2ccc(OCCCCC(O)(CC)CC)c(C)c2)cn1CC	Active	> 10 µM	Active	Active	–	41%
CCC(O)COc1ccc(C(CC)(CC)c2ccc(C(=O)NCCCN(CC)CC)n2CC)cc1C (stereo not given)	Active	> 10 µM	Active	Active	28%	–
CCN(CC)CCCNC(=O)c1ccc(C(CC)(CC)c2ccc(OCCCC(C)(C)O)c(C)c2)n1CC	Active	> 10 µM	Active	Active	33%	–
CCn1c(C(=O)NCC2CCCO2)ccc1C(CC)(CC)c1ccc(OCCC(C)(C)O)c(C)c1 (stereo not given)	Active	> 10 µM	Active	Active	–	59%
CCCC(O)(CCC)CCOc1ccc(C(CC)(CC)c2ccc(C(=O)NCCCN(CC)CC)n2CC)cc1C	Active	> 10 µM	Active	Active	–	54%
CCN(CC)CCCNC(=O)c1cc(C(CC)(CC)c2ccc(OCCCCC(C)(C)O)c(C)c2)cn1CC	Active	> 10 µM	Active	Active	33%	–
CCn1cc(C(CC)(CC)c2ccc(OCC(C)O)c(C)c2)cc1C(=O)NCCN(C)C (stereo not given)	Active	> 10 µM	Active	Active	–	70%
CCn1cc(C(CC)(CC)c2ccc(OCC(C)O)c(C)c2)cc1C(=O)NCC1CCCO1 (stereo not given)	Active	> 10 µM	Active	Active	–	60%
CCC(O)COc1ccc(C(CC)(CC)c2cc(C(=O)NCCCN(CC)CC)n(CC)c2)cc1C (stereo not given)	Active	> 10 µM	Active	Active	–	64%
CCN(CC)CCCNC(=O)c1ccc(C(CC)(CC)c2ccc(OCCCCCC(O)(CC)CC)c(C)c2)n1CC	Active	> 10 µM	Active	Active	33%	–
CCN(CC)CCCNC(=O)c1cc(C(CC)(CC)c2ccc(OCC(C)O)c(C)c2)cn1CC (stereo not given)	Active	> 10 µM	Active	Active	–	78%
